# According to ChEMBL document CHEMBL4689842, “EUbOPEN Chemogenomics Library wave 1” (2021):
# Test system: U2OS
# Test: Multiplex assay against U2OS
# Type: toxicity, cell-based
# Conditions: human
# In short: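 Imaging took place on a CQ1 microscope at 37°C and 5% CO2 once compound had been added to live cells stained at seeding with Hoechst33342, BioTracker Green Microtubule Cytoskeleton Dye, MitoTracker Red and Annexin V Alexa Fluor 680. CellPathfinder machine-learning gating classed cells as Hoechst high-intensity objects or normal cells, classed normal cells as having healthy, pyknosed or fragmented nuclei, and classed pyknosed cells as mitotic or apoptotic. Tubulin, mitochondrial-mass and membrane-permeability phenotypes are per cents of the healthy-nucleus cells.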
# [1] = 12 h, 1 µM, compound concentration 1 uM, replicate 1
# [2] = 12 h, 1 µM, compound concentration 1 uM, replicate 2
# [3] = 12 h, 10 µM, compound concentration 10 uM, replicate 1
# [4] = 12 h, 10 µM, compound concentration 10 uM, replicate 2
# [5] = 24 h, 1 µM, compound concentration 1 uM, replicate 1
# [6] = 24 h, 1 µM, compound concentration 1 uM, replicate 2
# [7] = 24 h, 10 µM, compound concentration 10 uM, replicate 1
# [8] = 24 h, 10 µM, compound concentration 10 uM, replicate 2
# [9] = 48 h, 1 µM, compound concentration 1 uM, replicate 1
# [10] = 48 h, 1 µM, compound concentration 1 uM, replicate 2
# [11] = 48 h, 10 µM, compound concentration 10 uM, replicate 1
# [12] = 48 h, 10 µM, compound concentration 10 uM, replicate 2
smiles,measurement,setting,value
CC(C)OC(=O)N1CCC(Oc2ncnc3c2cnn3-c2ccc(S(C)(=O)=O)cc2F)CC1,Population Apoptotic (%),[1],57%
same,Population Fragmented Nuclei (%),[1],11%
same,Population Healthy Nuclei (%),[1],80%
same,Population Hoechst High Intensity Objects (%),[1],6%
same,Population Membrane Permeable-Phenotype (%),[1],6%
same,Population Mitochondria Different-Phenotype (%),[1],8%
same,Population Mitotic Cells (%),[1],42%
same,Population Normal (%),[1],93%
same,Population Pyknosed Nuclei (%),[1],7%
same,Population Tubulin-Different-Phenotype (%),[1],12%
same,Total Cell Count,[1],95
same,Population Apoptotic (%),[2],33%
same,Population Fragmented Nuclei (%),[2],5%
same,Population Healthy Nuclei (%),[2],91%
same,Population Hoechst High Intensity Objects (%),[2],7%
same,Population Membrane Permeable-Phenotype (%),[2],4%
same,Population Mitotic Cells (%),[2],66%
same,Population Normal (%),[2],92%
same,Population Pyknosed Nuclei (%),[2],3%
same,Population Tubulin-Different-Phenotype (%),[2],7%
same,Total Cell Count,[2],97
same,Population Apoptotic (%),[3],20%
same,Population Fragmented Nuclei (%),[3],11%
same,Population Healthy Nuclei (%),[3],77%
same,Population Hoechst High Intensity Objects (%),[3],6%
same,Population Membrane Permeable-Phenotype (%),[3],6%
same,Population Mitochondria Different-Phenotype (%),[3],19%
same,Population Mitotic Cells (%),[3],79%
same,Population Normal (%),[3],93%
same,Population Pyknosed Nuclei (%),[3],11%
same,Population Tubulin-Different-Phenotype (%),[3],24%
same,Total Cell Count,[3],221
same,Population Apoptotic (%),[4],18%
same,Population Fragmented Nuclei (%),[4],5%
same,Population Membrane Permeable-Phenotype (%),[4],0%
same,Population Mitochondria Different-Phenotype (%),[4],5%
same,Population Mitotic Cells (%),[4],81%
same,Population Pyknosed Nuclei (%),[4],16%
same,Population Tubulin-Different-Phenotype (%),[4],28%
same,Total Cell Count,[4],72
same,Population Apoptotic (%),[5],57%
same,Population Fragmented Nuclei (%),[5],10%
same,Population Healthy Nuclei (%),[5],83%
same,Population Hoechst High Intensity Objects (%),[5],6%
same,Population Membrane Permeable-Phenotype (%),[5],5%
same,Population Mitochondria Different-Phenotype (%),[5],5%
same,Population Mitotic Cells (%),[5],42%
same,Population Normal (%),[5],93%
same,Population Pyknosed Nuclei (%),[5],6%
same,Population Tubulin-Different-Phenotype (%),[5],11%
same,Total Cell Count,[5],123
same,Population Apoptotic (%),[6],50%
same,Population Fragmented Nuclei (%),[6],4%
same,Population Healthy Nuclei (%),[6],86%
same,Population Hoechst High Intensity Objects (%),[6],2%
same,Population Mitochondria Different-Phenotype (%),[6],4%
same,Population Mitotic Cells (%),[6],50%
same,Population Normal (%),[6],97%
same,Population Pyknosed Nuclei (%),[6],8%
same,Population Tubulin-Different-Phenotype (%),[6],9%
same,Total Cell Count,[6],116
same,Population Apoptotic (%),[7],20%
same,Population Fragmented Nuclei (%),[7],10%
same,Population Healthy Nuclei (%),[7],79%
same,Population Hoechst High Intensity Objects (%),[7],4%
same,Population Membrane Permeable-Phenotype (%),[7],1%
same,Population Mitochondria Different-Phenotype (%),[7],14%
same,Population Mitotic Cells (%),[7],79%
same,Population Normal (%),[7],95%
same,Population Pyknosed Nuclei (%),[7],10%
same,Population Tubulin-Different-Phenotype (%),[7],13%
same,Total Cell Count,[7],248
same,Population Apoptotic (%),[8],33%
same,Population Fragmented Nuclei (%),[8],5%
same,Population Healthy Nuclei (%),[8],87%
same,Population Hoechst High Intensity Objects (%),[8],2%
same,Population Mitochondria Different-Phenotype (%),[8],2%
same,Population Mitotic Cells (%),[8],66%
same,Population Normal (%),[8],97%
same,Population Pyknosed Nuclei (%),[8],6%
same,Population Tubulin-Different-Phenotype (%),[8],31%
same,Total Cell Count,[8],93
same,Population Apoptotic (%),[9],27%
same,Population Fragmented Nuclei (%),[9],6%
same,Population Healthy Nuclei (%),[9],83%
same,Population Hoechst High Intensity Objects (%),[9],4%
same,Population Membrane Permeable-Phenotype (%),[9],1%
same,Population Mitotic Cells (%),[9],72%
same,Population Normal (%),[9],95%
same,Population Pyknosed Nuclei (%),[9],9%
same,Population Tubulin-Different-Phenotype (%),[9],5%
same,Total Cell Count,[9],193
same,Population Apoptotic (%),[10],30%
same,Population Fragmented Nuclei (%),[10],5%
same,Population Healthy Nuclei (%),[10],88%
same,Population Hoechst High Intensity Objects (%),[10],2%
same,Population Membrane Permeable-Phenotype (%),[10],7%
same,Population Mitochondria Different-Phenotype (%),[10],10%
same,Population Mitotic Cells (%),[10],69%
same,Population Normal (%),[10],97%
same,Population Pyknosed Nuclei (%),[10],6%
same,Population Tubulin-Different-Phenotype (%),[10],9%
same,Total Cell Count,[10],199
same,Population Apoptotic (%),[11],35%
same,Population Fragmented Nuclei (%),[11],5%
same,Population Healthy Nuclei (%),[11],82%
same,Population Hoechst High Intensity Objects (%),[11],2%
same,Population Membrane Permeable-Phenotype (%),[11],2%
same,Population Mitochondria Different-Phenotype (%),[11],13%
same,Population Mitotic Cells (%),[11],64%
same,Population Normal (%),[11],97%
same,Population Pyknosed Nuclei (%),[11],11%
same,Population Tubulin-Different-Phenotype (%),[11],8%
same,Total Cell Count,[11],324
same,Population Apoptotic (%),[12],40%
same,Population Fragmented Nuclei (%),[12],3%
same,Population Healthy Nuclei (%),[12],92%
same,Population Hoechst High Intensity Objects (%),[12],1%
same,Population Mitochondria Different-Phenotype (%),[12],12%
same,Population Mitotic Cells (%),[12],60%
same,Population Normal (%),[12],98%
same,Population Pyknosed Nuclei (%),[12],3%
same,Population Tubulin-Different-Phenotype (%),[12],37%
same,Total Cell Count,[12],157
C=CC(=O)Nc1ccc2[nH]c(=O)n(C3CCN(Cc4ccc(-c5nc6cc[nH]c(=O)c6cc5-c5ccccc5)cc4)CC3)c2c1 [Borussertib],Population Apoptotic (%),[1],25%
same,Population Fragmented Nuclei (%),[1],5%
same,Population Healthy Nuclei (%),[1],91%
same,Population Hoechst High Intensity Objects (%),[1],3%
same,Population Membrane Permeable-Phenotype (%),[1],12%
same,Population Mitochondria Different-Phenotype (%),[1],35%
same,Population Mitotic Cells (%),[1],75%
same,Population Normal (%),[1],96%
same,Population Pyknosed Nuclei (%),[1],2%
same,Population Tubulin-Different-Phenotype (%),[1],29%
same,Total Cell Count,[1],158
same,Population Apoptotic (%),[2],28%
same,Population Healthy Nuclei (%),[2],87%
same,Population Hoechst High Intensity Objects (%),[2],14%
same,Population Membrane Permeable-Phenotype (%),[2],11%
same,Population Mitochondria Different-Phenotype (%),[2],21%
same,Population Mitotic Cells (%),[2],71%
same,Population Normal (%),[2],85%
same,Population Pyknosed Nuclei (%),[2],6%
same,Population Tubulin-Different-Phenotype (%),[2],23%
same,Total Cell Count,[2],124
same,Population Apoptotic (%),[3],54%
same,Population Fragmented Nuclei (%),[3],2%
same,Population Healthy Nuclei (%),[3],84%
same,Population Hoechst High Intensity Objects (%),[3],4%
same,Population Membrane Permeable-Phenotype (%),[3],24%
same,Population Mitochondria Different-Phenotype (%),[3],18%
same,Population Mitotic Cells (%),[3],45%
same,Population Normal (%),[3],95%
same,Population Pyknosed Nuclei (%),[3],13%
same,Population Tubulin-Different-Phenotype (%),[3],38%
same,Total Cell Count,[3],190
same,Population Apoptotic (%),[4],60%
same,Population Fragmented Nuclei (%),[4],6%
same,Population Healthy Nuclei (%),[4],77%
same,Population Hoechst High Intensity Objects (%),[4],8%
same,Population Membrane Permeable-Phenotype (%),[4],33%
same,Population Mitochondria Different-Phenotype (%),[4],28%
same,Population Mitotic Cells (%),[4],40%
same,Population Normal (%),[4],91%
same,Population Pyknosed Nuclei (%),[4],15%
same,Population Tubulin-Different-Phenotype (%),[4],32%
same,Total Cell Count,[4],104
same,Population Apoptotic (%),[5],36%
same,Population Fragmented Nuclei (%),[5],1%
same,Population Healthy Nuclei (%),[5],93%
same,Population Hoechst High Intensity Objects (%),[5],2%
same,Population Membrane Permeable-Phenotype (%),[5],8%
same,Population Mitochondria Different-Phenotype (%),[5],22%
same,Population Mitotic Cells (%),[5],63%
same,Population Normal (%),[5],97%
same,Population Pyknosed Nuclei (%),[5],5%
same,Population Tubulin-Different-Phenotype (%),[5],34%
same,Total Cell Count,[5],220
same,Population Apoptotic (%),[6],37%
same,Population Fragmented Nuclei (%),[6],9%
same,Population Healthy Nuclei (%),[6],84%
same,Population Hoechst High Intensity Objects (%),[6],7%
same,Population Membrane Permeable-Phenotype (%),[6],10%
same,Population Mitochondria Different-Phenotype (%),[6],29%
same,Population Mitotic Cells (%),[6],62%
same,Population Normal (%),[6],92%
same,Population Pyknosed Nuclei (%),[6],6%
same,Population Tubulin-Different-Phenotype (%),[6],28%
same,Total Cell Count,[6],137
same,Population Apoptotic (%),[7],66%
same,Population Fragmented Nuclei (%),[7],6%
same,Population Healthy Nuclei (%),[7],85%
same,Population Hoechst High Intensity Objects (%),[7],2%
same,Population Membrane Permeable-Phenotype (%),[7],13%
same,Population Mitochondria Different-Phenotype (%),[7],19%
same,Population Mitotic Cells (%),[7],33%
same,Population Normal (%),[7],97%
same,Population Pyknosed Nuclei (%),[7],7%
same,Population Tubulin-Different-Phenotype (%),[7],26%
same,Total Cell Count,[7],238
same,Population Apoptotic (%),[8],83%
same,Population Fragmented Nuclei (%),[8],12%
same,Population Healthy Nuclei (%),[8],76%
same,Population Hoechst High Intensity Objects (%),[8],13%
same,Population Membrane Permeable-Phenotype (%),[8],21%
same,Population Mitochondria Different-Phenotype (%),[8],28%
same,Population Mitotic Cells (%),[8],16%
same,Population Normal (%),[8],86%
same,Population Pyknosed Nuclei (%),[8],11%
same,Population Tubulin-Different-Phenotype (%),[8],22%
same,Total Cell Count,[8],121
